Assay results published in ChEMBL document CHEMBL1134325, “Diaminoindanes as microsomal triglyceride transfer protein inhibitors” (J Med Chem, 2001).

What was measured:
Rattus norvegicus [1] = experiment: Inhibition of total cholesterol in normolipidemic rats after 2 hr of 10 mg/kg oral dosing; format: functional
Method in brief: (§1)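 Overnight-fasted normolipidemic rats received a single oral dose in cornstarch vehicle. Blood was drawn at 2, 6 and 24 h post-dose and assayed for triglycerides and total cholesterol, with free access to food after the 6 h sample. Value is mean percent inhibition versus a separate vehicle-treated group, unpaired t test p < 0.05, NS = no significant change, N = 6.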

Canis familiaris [2] = experiment: Inhibition of plasma total cholesterol in the normolipidemic dogs after day 2 of oral administration of 5 mg/kg/day.; format: functional, Canis lupus familiaris
Method in brief: (§2)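 Normolipidemic dogs dosed once daily for 4 days by oral gavage, compound suspended in cornstarch vehicle. Plasma sampled 24 h after dosing on days 0, 2, 3 and 4, assayed for triglycerides and total cholesterol (mg/dL). Mean percent inhibition versus day-0 level is given for treated dogs; n = 6 per group; significance by one-way ANOVA, p < 0.05.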

Canis familiaris [3] = experiment: Inhibition of plasma total cholesterol in the normolipidemic dogs after day 2 of oral administration of 10 mg/kg/day.; format: functional, Canis lupus familiaris; method in brief: as §2
Rattus norvegicus [4] = experiment: Inhibition of plasma triglycerides in normolipidemic rats after 2 hr of 10 mg/kg oral dosing; format: functional; method in brief: as §1
Canis familiaris [5] = experiment: Inhibition of plasma total cholesterol in the normolipidemic dogs after day 3 of oral administration of 5 mg/kg/day.; format: functional, Canis lupus familiaris; method in brief: as §2
Rattus norvegicus [6] = experiment: Inhibition of plasma triglycerides in normolipidemic rats after 2 hr of 50 mg/kg oral dosing; format: functional; method in brief: as §1
Canis familiaris [7] = experiment: Inhibition of plasma total cholesterol in the normolipidemic dogs after day 4 of oral administration of 10 mg/kg/day. Values in the parentheses indicate mean percent inhibition for drug treated dogs.; format: functional, Canis lupus familiaris; method in brief: as §2
Canis familiaris [8] = experiment: Inhibition of plasma total triglycerides in the normolipidemic dogs after day 2 of oral administration of 10 mg/kg/day.; format: functional, Canis lupus familiaris; method in brief: as §2
[9] = molecular target: T1, Microsomal triglyceride transfer protein large subunit (Homo sapiens, UniProt P55157); experiment: In vitro inhibitory activity against MTP using MTP transfer assay
T1 sequence (P55157 whole entry): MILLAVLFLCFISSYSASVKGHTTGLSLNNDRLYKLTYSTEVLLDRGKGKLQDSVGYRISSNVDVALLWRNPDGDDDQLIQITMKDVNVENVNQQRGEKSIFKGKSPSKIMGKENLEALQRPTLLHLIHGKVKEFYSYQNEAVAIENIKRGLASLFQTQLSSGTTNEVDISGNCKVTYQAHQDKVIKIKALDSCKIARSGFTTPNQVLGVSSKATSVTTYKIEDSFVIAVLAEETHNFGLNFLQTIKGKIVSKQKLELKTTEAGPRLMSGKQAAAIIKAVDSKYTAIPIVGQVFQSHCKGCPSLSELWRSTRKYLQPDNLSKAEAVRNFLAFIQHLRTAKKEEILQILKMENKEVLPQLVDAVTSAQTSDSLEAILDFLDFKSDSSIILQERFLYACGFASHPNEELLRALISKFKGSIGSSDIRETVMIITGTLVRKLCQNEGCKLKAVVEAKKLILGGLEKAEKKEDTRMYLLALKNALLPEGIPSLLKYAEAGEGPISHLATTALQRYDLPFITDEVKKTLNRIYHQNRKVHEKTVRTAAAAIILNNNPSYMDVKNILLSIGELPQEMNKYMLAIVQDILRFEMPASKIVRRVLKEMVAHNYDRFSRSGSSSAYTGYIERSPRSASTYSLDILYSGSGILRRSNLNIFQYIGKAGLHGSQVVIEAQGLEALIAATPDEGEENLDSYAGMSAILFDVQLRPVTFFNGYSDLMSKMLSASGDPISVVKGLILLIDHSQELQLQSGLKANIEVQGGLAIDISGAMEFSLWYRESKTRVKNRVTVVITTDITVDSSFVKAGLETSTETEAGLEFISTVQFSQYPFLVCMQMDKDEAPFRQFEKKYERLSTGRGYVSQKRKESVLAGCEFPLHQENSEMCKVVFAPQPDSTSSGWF

Canis familiaris [10] = experiment: Inhibition of plasma total cholesterol in the normolipidemic dogs after day 3 of oral administration of 10 mg/kg/day.; format: functional, Canis lupus familiaris; method in brief: as §2
Rattus norvegicus [11] = experiment: Inhibition of plasma triglycerides in normolipidemic rats after 6 hr of 10 mg/kg oral dosing; format: functional; method in brief: as §1
Canis familiaris [12] = experiment: Inhibition of plasma total triglycerides in the normolipidemic dogs after day 3 of oral administration of 10 mg/kg/day.; format: functional, Canis lupus familiaris
Canis familiaris [13] = experiment: Inhibition of plasma total cholesterol in the normolipidemic dogs after day 4 of oral administration of 5 mg/kg/day. Values in the parentheses indicate mean percent inhibition for drug treated dogs.; format: functional, Canis lupus familiaris; method in brief: as §2
Rattus norvegicus [14] = experiment: Inhibition of plasma triglycerides in normolipidemic rats after 24 hr of 10 mg/kg oral dosing; no significant change; format: functional, organism-based; parameters: dose 10 mg/kg; method in brief: as §1
Rattus norvegicus [15] = experiment: Inhibition of total cholesterol in normolipidemic rats after 6 hr of 50 mg/kg oral dosing; format: functional; method in brief: as §1
Rattus norvegicus [16] = experiment: Inhibition of total cholesterol in normolipidemic rats after 24 hr of 50 mg/kg oral dosing; format: functional; method in brief: as §1
Canis familiaris [17] = experiment: Inhibition of plasma total triglycerides in the normolipidemic dogs after day 0 of oral administration of 10 mg/kg/day.; format: functional, Canis lupus familiaris; method in brief: as §2
Rattus norvegicus [18] = experiment: Inhibition of plasma triglycerides in normolipidemic rats after 24 h of 50 mg/kg oral dosing; no significant change; format: functional, organism-based; parameters: dose 50 mg/kg; method in brief: as §1
Canis familiaris [19] = experiment: Inhibition of plasma total cholesterol in the normolipidemic dogs after day 0 of oral administration of 5 mg/kg/day.; format: functional, Canis lupus familiaris; method in brief: as §2
Rattus norvegicus [20] = experiment: Inhibition of plasma triglycerides in normolipidemic rats after 6 hr of 50 mg/kg oral dosing; format: functional; method in brief: as §1
Canis familiaris [21] = experiment: Inhibition of plasma total triglycerides in the normolipidemic dogs after day 3 of oral administration of 5 mg/kg/day.; format: functional, Canis lupus familiaris
Canis familiaris [22] = experiment: Inhibition of plasma total triglycerides in the normolipidemic dogs after day 4 of oral administration of 5 mg/kg/day.; format: functional, Canis lupus familiaris
Rattus norvegicus [23] = experiment: Inhibition of total cholesterol in normolipidemic rats after 24 hr of 10 mg/kg oral dosing; no significant change; format: functional, organism-based; parameters: dose 10 mg/kg; method in brief: as §1
Rattus norvegicus [24] = experiment: Inhibition of total cholesterol in normolipidemic rats after 2 hr of 50 mg/kg oral dosing; format: functional; method in brief: as §1
Canis familiaris [25] = experiment: Inhibition of plasma total triglycerides in the normolipidemic dogs after day 4 of oral administration of 10 mg/kg/day. Values in the parentheses indicate mean percent inhibition for drug treated dogs.; format: functional, Canis lupus familiaris
Canis familiaris [26] = experiment: Inhibition of plasma total triglycerides in the normolipidemic dogs after day 2 of oral administration of 5 mg/kg/day.; format: functional, Canis lupus familiaris; method in brief: as §2
Canis familiaris [27] = experiment: Inhibition of plasma total triglycerides in the normolipidemic dogs after day 0 of oral administration of 5 mg/kg/day.; format: functional, Canis lupus familiaris; method in brief: as §2
Canis familiaris [28] = experiment: Inhibition of plasma total cholesterol in the normolipidemic dogs after day 0 of oral administration of 10 mg/kg/day.; format: functional, Canis lupus familiaris; method in brief: as §2
Rattus norvegicus [29] = experiment: Inhibition of total cholesterol in normolipidemic rats after 6 hr of 10 mg/kg oral dosing; format: functional; method in brief: as §1

For `Cc1cccc(C(=O)Nc2ccc3c(c2)C[C@@H](NCc2ccccn2)C3)c1-c1ccc(C(F)(F)F)cc1`, the Reduction (Rattus norvegicus [1]) was 34%, the Lipid level (Canis familiaris [2]) was <110 mg/dL and the Lipid level (Canis familiaris [3]) was <69 mg/dL. The Reduction (Rattus norvegicus [4]) was 86%, the Lipid level (Canis familiaris [5]) was <99 mg/dL and the Reduction (Rattus norvegicus [6]) was 91%. For the same compound, the Lipid level (Canis familiaris [7]) was <36 mg/dL, the Lipid level (Canis familiaris [8]) was <26 mg/dL and the IC50 [9] was 100 nM. For the same compound, the Lipid level (Canis familiaris [10]) was <54 mg/dL, the Reduction (Rattus norvegicus [11]) was 47% and the Lipid level (Canis familiaris [12]) was <27 mg/dL. The Lipid level (Canis familiaris [13]) was <94 mg/dL, the NS (Rattus norvegicus [14]) was “no significant change” and the Reduction (Rattus norvegicus [15]) was 57%. The Reduction (Rattus norvegicus [16]) was 29%, the Lipid level (Canis familiaris [17]) was 46 mg/dL and the NS (Rattus norvegicus [18]) was “no significant change”. It also gave a Lipid level (Canis familiaris [19]) of 130 mg/dL, a Reduction (Rattus norvegicus [20]) of 88% and a Lipid level (Canis familiaris [21]) of 41 mg/dL. For the same compound, the Lipid level (Canis familiaris [22]) was 32 mg/dL, the NS (Rattus norvegicus [23]) was “no significant change” and the Reduction (Rattus norvegicus [24]) was 40%. The Lipid level (Canis familiaris [25]) was <23 mg/dL, the Lipid level (Canis familiaris [26]) was 38 mg/dL and the Lipid level (Canis familiaris [27]) was 36 mg/dL. For the same compound, the Lipid level (Canis familiaris [28]) was 125 mg/dL and the Reduction (Rattus norvegicus [29]) was 35%.
